The species entered for assay [1] is Rattus norvegicus. Description: Effect on half-maximal decrease of DOPA formation in rat limbic regions. The assay is classed as functional. Particulars: Limbic system.
The species entered for assay [2] is Rattus norvegicus. Description: Effect on half-maximal decrease of DOPA formation in rat limbic regions; In active (no significant effect […]). It counts as functional. The settings on record: Limbic system.
The species entered for assay [3] is Rattus norvegicus. Briefly: Effect on half-maximal decrease of DOPA formation in rat striatal regions. It counts as functional.
For assay [4], the species on record is Rattus norvegicus. Briefly: Effect on half-maximal decrease of DOPA formation in rat striatal regions; In active (no significant effect […]). It counts as functional, organism-based.
For assay [5], the species on record is Rattus norvegicus. Briefly: Tested for locomotor activity by measuring accumulated counts/30 min in reserpine-pretreated rats. It counts as functional. In a few lines: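 Rats given reserpine 5 mg/kg sc 18 h beforehand, then test drug sc immediately before the session. Motor activity recorded by photocell motility meter as accumulated counts over 30 min, mean ± SEM (n = 3–4). Reserpine controls were used; Student's t test. Injection volume 5 mL/kg at roughly neutral pH.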

The species entered for assay [6] is Rattus norvegicus. Briefly: Tested for locomotor activity by measuring accumulated counts/30 min in reserpine-non-pretreated rats. The assay is classed as functional. In short, it runs like this:
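Nonpretreated rats were injected with test drug 5 min before a photocell motility session, and counts were accumulated over 30 min. Activity expressed as percent of saline controls, mean ± SEM (n = 3–5), compared by Student's t test. Injections were 5 mL/kg at approximately neutral pH.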

The subject of assay [7] is Rattus norvegicus. Briefly: Effect on half-maximal decrease of DOPA formation in rat limbic regions; In active (no significant decrease at […] sc). It counts as functional, organism-based. Particulars: Limbic system.

Values joined by “and” are separate entries in the source; they are usually repeats but may differ in a detail not shown here. Equal entries are not always repeated. Active and inactive are the calls of the source. No cut-off for these calls is given here.

`CCCN(CCC)[C@H]1Cc2cc(O)ccc2C[C@H]1C`: the median effective dose (ED50) was found to be 11 µmol/kg in assay [1] and 7.5 µmol/kg in assay [3]. Moreover, the ED50 entry in assay [2] and in assay [4] was “inactive” throughout. In addition, the No. of counts in assay [5] was 331 counts/30 min; in assay [6], 119%.

In the case of `CCCN(CCC)[C@H]1Cc2cc(O)ccc2C[C@@H]1C`, the ED50 entry in assay [2] and in assay [4] was “inactive” throughout. Also, the No. of counts was 35 counts/30 min in assay [5] and 89% in assay [6].

With `CCCN(CCC)[C@H]1Cc2cc(OC)ccc2CC1C` (stereo partly specified), the ED50 entry in assay [2] and in assay [4] was “inactive” in each case. For the same molecule, the No. of counts in assay [6] was 96%.

Consider `CCCN(CCC)[C@@H]1CCc2ccc(O)cc2C1`, for which the ED50 in assay [1] and in assay [3] was 0.01 µmol/kg in each case. Further, in assay [5], the No. of counts was found to be 46 counts/30 min.

Consider `CCCN[C@H]1Cc2cc(OC)ccc2CC1C` (stereo partly specified), for which the ED50 result in assay [2] and in assay [4] was “inactive” throughout. The No. of counts in assay [6] came to 128%.

Take `CCCN(CCC)[C@@H]1CCc2ccc(OC)cc2C1C` (single isomer, unassigned; 5) [listing 1 of 2 here]: the No. of counts in assay [5] was 4 counts/30 min; in assay [6] it was 109% and 92%.

On to `CCCN(CCC)[C@@H]1CCc2ccc(OC)cc2C1C` (single isomer, unassigned; 5) [listing 2 of 2 here], for which the ED50 entry in assay [7], in assay [2] and in assay [4] was “inactive” in each case.

In the case of `CCCN(CCC)[C@@H]1CCc2ccc(O)cc2C1C` (single isomer, unassigned; 6) [listing 1 of 2 here], the No. of counts in assay [5] was 14 counts/30 min and 17 counts/30 min; in assay [6], 126% and 136%.

As to `CCCN(CCC)[C@@H]1CCc2ccc(O)cc2C1C` (single isomer, unassigned; 6) [listing 2 of 2 here], the ED50 entry in assay [2] and in assay [4] was “inactive” throughout.

For `CCCN(CCC)[C@@H]1CCc2ccc(OC)cc2C1C` (single isomer, unassigned; 9) [listing 1 of 2 here], the values for the ED50 in assay [2] (ip) and in assay [3] were 0.9 µmol/kg and 1.3 µmol/kg, respectively. The No. of counts in assay [6] was 38% and 28%.

As for `CCCN(CCC)[C@@H]1CCc2ccc(OC)cc2C1C` (single isomer, unassigned; 9) [listing 2 of 2 here], the ED50 entry in assay [2] and in assay [4] was “inactive” throughout.

For the molecule `CCCN(CCC)[C@@H]1CCc2ccc(O)cc2C1C` (single isomer, unassigned; 10) [listing 1 of 2 here], in assay [5], the No. of counts was 50 counts/30 min and 20 counts/30 min.

With `CCCN(CCC)[C@@H]1CCc2ccc(O)cc2C1C` (single isomer, unassigned; 10) [listing 2 of 2 here], the ED50 entry in assay [2] and in assay [4] was “inactive” throughout.

With `CCCN[C@@H]1CCc2ccc(O)cc2C1C` (single isomer, unassigned; (+)), the ED50 was 1.4 µmol/kg in assay [1] and 1.2 µmol/kg in assay [3]. The No. of counts in assay [5] was 59 counts/30 min.

Consider `CCCN[C@@H]1CCc2ccc(O)cc2C1C` (single isomer, unassigned; (-)) [listing 1 of 2 here], for which, in assay [5], the No. of counts is 8 counts/30 min.

Take `CCCN[C@@H]1CCc2ccc(O)cc2C1C` (single isomer, unassigned; (-)) [listing 2 of 2 here]: the ED50 result in assay [2] and in assay [4] was “inactive” in each case.

As for `CN1CCc2cccc3c2[C@H]1Cc1ccc(O)c(O)c1-3` [APOMORPHINE], the ED50 in assay [1] and in assay [3] was 0.04 µmol/kg in each case. Moreover, the No. of counts in assay [5] turned out to be 366 counts/30 min; in assay [6], 227%.

In the case of `O=C(CCCN1CCC(O)(c2ccc(Cl)cc2)CC1)c1ccc(F)cc1` [HALOPERIDOL], the median effective dose (ED50) in assay [1] and in assay [3] was 0.19 µmol/kg in each case. For the same molecule, the ED50 entry in assay [2] and in assay [4] was “inactive” each time. The No. of counts in assay [6] was found to be 3%.

These data come from ChEMBL document CHEMBL1123860, “C1- and C3-methyl-substituted derivatives of 7-hydroxy-2-(di-n-propylamino)tetralin: activities at central dopamine receptors” (1987).
